Test results taken from ChEMBL document CHEMBL1287779, “Indium(III) chloride catalyzed three-component coupling reaction: a novel synthesis of 2-substituted aryl(indolyl)kojic acid derivatives as potent antifungal and antibacterial agents” (2010).
Values after ≈ are worked out from the molar mass of the structure shown.

Key:
Type in all cases: functional
[1] = test system: Diutina rugosa; assay: Antifungal activity against Candida rugosa NCIM 3462 assessed as zone of inhibition at 100 ug by agar well diffusion method; details: read-out: IZ
Outline: (§1)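 Agar well diffusion on potato dextrose agar. Plates were spread with 0.5 mL of a week-old culture of the test organism, and 6 mm wells were cut with a cork borer. Compounds were dissolved in DMSO at different concentrations and added to the wells, with controls included. Plates were held at 27 °C for 48 h, and inhibition zone diameters were read in mm. Three to four replicates per treatment.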

[2] = test system: Bacillus subtilis; assay: Antibacterial activity against Bacillus subtilis MTCC 441 by broth dilution method
Outline: (§2)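 MIC determined by broth dilution following NCCL standards. Penicillin and streptomycin were tested in parallel under identical conditions.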

[3] = test system: Saccharomyces cerevisiae; assay: Antifungal activity against Saccharomyces cerevisiae MTCC 36 assessed as zone of inhibition at 100 ug by agar well diffusion method; details: read-out: IZ; outline: as §1
[4] = test system: Rhizopus arrhizus; assay: Antifungal activity against Rhizopus oryzae MTCC 262 assessed as zone of inhibition at 150 ug by agar well diffusion method; details: read-out: IZ; outline: as §1
[5] = test system: Staphylococcus epidermidis; assay: Antibacterial activity against Staphylococcus epidermidis MTCC 2639 by broth dilution method; outline: as §2
[6] = test system: Staphylococcus aureus; assay: Antibacterial activity against Staphylococcus aureus MTCC 96 by broth dilution method; outline: as §2
[7] = test system: Aspergillus niger; assay: Antifungal activity against Aspergillus niger MTCC 282 assessed as zone of inhibition at 150 ug by agar well diffusion method; details: read-out: IZ; outline: as §1
[8] = test system: Pseudomonas aeruginosa; assay: Antibacterial activity against Pseudomonas aeruginosa MTCC 741 by broth dilution method; outline: as §2
[9] = test system: Klebsiella pneumoniae; assay: Antibacterial activity against Klebsiella pneumoniae MTCC 618 by broth dilution method; outline: as §2
[10] = test system: Escherichia coli; assay: Antibacterial activity against Escherichia coli MTCC 443 by broth dilution method; outline: as §2
[11] = test system: Rhizopus arrhizus; assay: Antifungal activity against Rhizopus oryzae MTCC 262 assessed as zone of inhibition at 100 ug by agar well diffusion method; details: read-out: IZ; outline: as §1
[12] = test system: Saccharomyces cerevisiae; assay: Antifungal activity against Saccharomyces cerevisiae MTCC 36 assessed as zone of inhibition at 150 ug by agar well diffusion method; details: read-out: IZ; outline: as §1
[13] = test system: Candida albicans; assay: Antifungal activity against Candida albicans MTCC 227 assessed as zone of inhibition at 100 ug by agar well diffusion method; details: read-out: IZ; outline: as §1
[14] = test system: Diutina rugosa; assay: Antifungal activity against Candida rugosa NCIM 3462 assessed as zone of inhibition at 150 ug by agar well diffusion method; details: read-out: IZ; outline: as §1
[15] = test system: Candida albicans; assay: Antifungal activity against Candida albicans MTCC 227 assessed as zone of inhibition at 150 ug by agar well diffusion method; details: read-out: IZ; outline: as §1
[16] = test system: Aspergillus niger; assay: Antifungal activity against Aspergillus niger MTCC 282 assessed as zone of inhibition at 100 ug by agar well diffusion method; details: read-out: IZ; outline: as §1

| MIC [2] [µg/mL] | MIC [5] [µg/mL] | MIC [6] [µg/mL] | MIC [8] [µg/mL] | MIC [9] [µg/mL] | MIC [10] [µg/mL] | Structure (SMILES) | zone of inhibition at 100 µg/disc [1] [mm] | zone of inhibition at 100 µg/disc [3] [mm] | zone of inhibition at 150 µg/disc [4] [mm] | zone of inhibition at 150 µg/disc [7] [mm] | zone of inhibition at 100 µg/disc [11] [mm] | zone of inhibition at 150 µg/disc [12] [mm] | zone of inhibition at 100 µg/disc [13] [mm] | zone of inhibition at 150 µg/disc [14] [mm] | zone of inhibition at 150 µg/disc [15] [mm] | zone of inhibition at 100 µg/disc [16] [mm] |
| --- | --- | --- | --- | --- | --- | --- | --- | --- | --- | --- | --- | --- | --- | --- | --- | --- |
| 150 (≈ 432 µM) | 150 (≈ 432 µM) | 150 (≈ 432 µM) | 150 (≈ 432 µM) | 75 (≈ 216 µM) | 150 (≈ 432 µM) | O=c1cc(CO)oc(C(c2ccccc2)c2c[nH]c3ccccc23)c1O (stereo not given) | 6 | 0 | 0 | 14 | 0 | 0 | 0 | 9 | 0 | 10 |
| 150 (≈ 397 µM) | 18.8 (≈ 49.7 µM) | 37.5 (≈ 99.4 µM) | 75 (≈ 199 µM) | 75 (≈ 199 µM) | 150 (≈ 397 µM) | COc1ccc(C(c2oc(CO)cc(=O)c2O)c2c[nH]c3ccccc23)cc1 (stereo not given) | 6 | 0 | 0 | 0 | 0 | 0 | 0 | 9 | 0 | 0 |
| 150 (≈ 341 µM) | 18.8 (≈ 42.7 µM) | 37.5 (≈ 85.3 µM) | 75 (≈ 171 µM) | 75 (≈ 171 µM) | 75 (≈ 171 µM) | O=c1cc(CO)oc(C(c2cccc(Oc3ccccc3)c2)c2c[nH]c3ccccc23)c1O (stereo not given) | 13 | 14 | 10 | 16 | 7 | 19 | 14 | 18 | 19 | 11 |
| 150 (≈ 383 µM) | 150 (≈ 383 µM) | 150 (≈ 383 µM) | 150 (≈ 383 µM) | 150 (≈ 383 µM) | 150 (≈ 383 µM) | COc1ccc(C(c2oc(CO)cc(=O)c2O)c2c(C)[nH]c3ccccc23)cc1 (stereo not given) | 0 | 0 | 0 | 0 | 0 | 0 | 0 | 0 | 0 | 0 |
| 150 (≈ 331 µM) | 150 (≈ 331 µM) | 18.8 (≈ 41.3 µM) | 75 (≈ 165 µM) | 75 (≈ 165 µM) | 75 (≈ 165 µM) | Cc1[nH]c2ccccc2c1C(c1cccc(Oc2ccccc2)c1)c1oc(CO)cc(=O)c1O (stereo not given) | 11 | 10 | 0 | 14 | 0 | 14 | 9 | 16 | 14 | 9 |
| 150 (≈ 368 µM) | 150 (≈ 368 µM) | 150 (≈ 368 µM) | 150 (≈ 368 µM) | 150 (≈ 368 µM) | 150 (≈ 368 µM) | COc1cc(C(c2oc(CO)cc(=O)c2O)c2c(C)[nH]c3ccccc23)ccc1O (stereo not given) | 0 | 0 | 0 | 0 | 0 | 0 | 0 | 0 | 0 | 0 |
| 150 (≈ 379 µM) | 18.8 (≈ 47.4 µM) | 37.5 (≈ 94.7 µM) | 18.8 (≈ 47.4 µM) | 75 (≈ 189 µM) | 18.8 (≈ 47.4 µM) | Cc1[nH]c2ccccc2c1C(c1ccc(Cl)cc1)c1oc(CO)cc(=O)c1O (stereo not given) | 0 | 0 | 10 | 12 | 7 | 0 | 0 | 0 | 0 | 8 |
| 150 (≈ 365 µM) | 150 (≈ 365 µM) | 150 (≈ 365 µM) | 150 (≈ 365 µM) | 150 (≈ 365 µM) | 150 (≈ 365 µM) | Cc1[nH]c2ccccc2c1C(c1ccc2ccccc2c1)c1oc(CO)cc(=O)c1O (stereo not given) | 0 | 0 | 0 | 0 | 0 | 0 | 0 | 0 | 0 | 0 |
| 150 (≈ 329 µM) | 18.8 (≈ 41.1 µM) | 18.8 (≈ 41.1 µM) | 37.5 (≈ 82.2 µM) | 75 (≈ 164 µM) | 37.5 (≈ 82.2 µM) | COc1ccc(C(c2oc(CO)cc(=O)c2O)c2c[nH]c3ccc(Br)cc23)cc1 (stereo not given) | 13 | 10 | 0 | 18 | 0 | 16 | 13 | 19 | 18 | 12 |
| 150 (≈ 364 µM) | 150 (≈ 364 µM) | 2.34 (≈ 5.68 µM) | 4.68 (≈ 11.4 µM) | 18.8 (≈ 45.5 µM) | 4.68 (≈ 11.4 µM) | COc1ccc(C(c2oc(CO)cc(=O)c2O)c2c[nH]c3ccc(Cl)cc23)cc1 (stereo not given) | 0 | 16 | 0 | 20 | 0 | 21 | 11 | 0 | 16 | 14 |
| 150 (≈ 331 µM) | 150 (≈ 331 µM) | 37.5 (≈ 82.7 µM) | 75 (≈ 165 µM) | 150 (≈ 331 µM) | 75 (≈ 165 µM) | COc1ccc(C(c2oc(CO)cc(=O)c2O)c2c(-c3ccccc3)[nH]c3ccccc23)cc1 (stereo not given) | 10 | 9 | 0 | 14 | 0 | 14 | 9 | 14 | 12 | 10 |
| 18.8 (≈ 49.9 µM) | 18.8 (≈ 49.9 µM) | 9.38 (≈ 25 µM) | 37.5 (≈ 99.9 µM) | 75 (≈ 200 µM) | 9.38 (≈ 25 µM) | CCC(c1oc(CO)cc(=O)c1O)c1c(-c2ccccc2)[nH]c2ccccc12 (stereo not given) | 0 | 14 | 0 | 0 | 0 | 20 | 0 | 0 | 0 | 0 |
| 150 (≈ 341 µM) | 150 (≈ 341 µM) | 4.68 (≈ 10.6 µM) | 18.8 (≈ 42.7 µM) | 75 (≈ 171 µM) | 37.5 (≈ 85.3 µM) | O=c1cc(CO)oc(C(c2ccccc2O)c2c(-c3ccccc3)[nH]c3ccccc23)c1O (stereo not given) | 0 | 12 | 0 | 0 | 0 | 16 | 10 | 0 | 14 | 0 |
| – | – | – | – | – | – | C[C@@H]1[C@H](O)[C@@H](C)/C=C/C=C/C=C/C=C/C=C/C=C/C=C/[C@H](O[C@@H]2O[C@H](C)[C@@H](O)[C@H](N)[C@@H]2O)C[C@@H]2O[C@](O)(C[C@@H](O)C[C@@H](O)[C@H](O)CC[C@@H](O)C[C@@H](O)CC(=O)O[C@H]1C)C[C@H](O)[C@H]2C(=O)O [AMPHOTERICIN B] | 22 | 22 | – | – | 24 | – | 23.5 | – | – | 25 |
| 1.56 (≈ 4.67 µM) | 3.12 (≈ 9.35 µM) | 1.56 (≈ 4.67 µM) | 12.5 (≈ 37.4 µM) | 6.25 (≈ 18.7 µM) | 12.5 (≈ 37.4 µM) | CC1(C)S[C@@H]2[C@H](NC(=O)Cc3ccccc3)C(=O)N2[C@H]1C(=O)O [PENICILLIN G] | – | – | – | – | – | – | – | – | – | – |

| Structure (SMILES) | MIC [2] [µg/mL] | MIC [5] [µg/mL] | MIC [6] [µg/mL] | MIC [8] [µg/mL] | MIC [9] [µg/mL] | MIC [10] [µg/mL] | zone of inhibition at 100 µg/disc [1] [mm] | zone of inhibition at 100 µg/disc [3] [mm] | zone of inhibition at 150 µg/disc [4] [mm] | zone of inhibition at 150 µg/disc [7] [mm] | zone of inhibition at 100 µg/disc [11] [mm] | zone of inhibition at 150 µg/disc [12] [mm] | zone of inhibition at 100 µg/disc [13] [mm] | zone of inhibition at 150 µg/disc [14] [mm] | zone of inhibition at 150 µg/disc [15] [mm] | zone of inhibition at 100 µg/disc [16] [mm] |
| --- | --- | --- | --- | --- | --- | --- | --- | --- | --- | --- | --- | --- | --- | --- | --- | --- |
| CN[C@@H]1[C@H](O[C@H]2[C@H](O[C@H]3[C@H](O)[C@@H](O)[C@H](N=C(N)N)[C@@H](O)[C@@H]3N=C(N)N)O[C@@H](C)[C@]2(O)C=O)O[C@@H](CO)[C@H](O)[C@H]1O [STREPTOMYCIN] | 6.25 (≈ 10.7 µM) | 3.12 (≈ 5.37 µM) | 6.25 (≈ 10.7 µM) | 1.56 (≈ 2.69 µM) | 3.12 (≈ 5.37 µM) | 6.25 (≈ 10.7 µM) | – | – | – | – | – | – | – | – | – | – |
